ChEMBL document CHEMBL4689842, “EUbOPEN Chemogenomics Library wave 1” (2021)

Experiments:
Format in all cases: toxicity, cell-based
[1] = test system: HEK-293T; test: Incucyte cell viability with HEK293T; conditions: human, 10 µM, compound concentration 10 uM; also: filed as whole numbers so only -1 and 0 and 1 occur
[2] = test system: U2OS; test: Incucyte cell viability with U2OS; conditions: human, 10 µM, compound concentration 10 uM; also: filed as whole numbers so only -1 and 0 and 1 occur
[3] = test system: Fibroblast; test: Incucyte cell viability with human fibroblast; conditions: 10 µM, compound concentration 10 uM; also: filed as whole numbers so only -1 and 0 and 1 occur
[4] = test system: Fibroblast; test: Multiplex assay against human fibroblast
How it was run: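 Imaging took place on a CQ1 microscope at 37°C and 5% CO2 once compound had been added to live cells stained at seeding with Hoechst33342, BioTracker Green Microtubule Cytoskeleton Dye, MitoTracker Red and Annexin V Alexa Fluor 680. CellPathfinder machine-learning gating classed cells as Hoechst high-intensity objects or normal cells, classed normal cells as having healthy, pyknosed or fragmented nuclei, and classed pyknosed cells as mitotic or apoptotic. Tubulin, mitochondrial-mass and membrane-permeability phenotypes are per cents of the healthy-nucleus cells.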

[5] = 0 h, replicate number 1, timepoint 0 hours
[6] = 6 h, replicate number 1, timepoint 6 hours
[7] = 18 h, replicate number 1, timepoint 18 hours
[8] = 24 h, replicate number 1, timepoint 24 hours
[9] = 12 h, 1 µM, compound concentration 1 uM, replicate 1
[10] = 12 h, 1 µM, compound concentration 1 uM, replicate 2
[11] = 12 h, 10 µM, compound concentration 10 uM, replicate 1
[12] = 12 h, 10 µM, compound concentration 10 uM, replicate 2
[13] = 24 h, 1 µM, compound concentration 1 uM, replicate 1
[14] = 24 h, 1 µM, compound concentration 1 uM, replicate 2
[15] = 24 h, 10 µM, compound concentration 10 uM, replicate 1
[16] = 24 h, 10 µM, compound concentration 10 uM, replicate 2
[17] = 48 h, 1 µM, compound concentration 1 uM, replicate 1
[18] = 48 h, 1 µM, compound concentration 1 uM, replicate 2
[19] = 48 h, 10 µM, compound concentration 10 uM, replicate 1
[20] = 48 h, 10 µM, compound concentration 10 uM, replicate 2

CCC(=O)O[C@]1(C(=O)SCF)[C@H](C)C[C@H]2[C@@H]3C[C@H](F)C4=CC(=O)C=C[C@]4(C)[C@@]3(F)[C@@H](O)C[C@@]21C [FLUTICASONE PROPIONATE]
Growth Rate [1, 5]: 1 | Growth Rate ([1]; 0 h, replicate number 2, timepoint 0 hours): 0 | Growth Rate [1, 6]: 0 | Growth Rate ([1]; 12 h, replicate number 1, timepoint 12 hours): 0 | Growth Rate [1, 7]: 0 | Growth Rate ([1]; 18 h, replicate number 2, timepoint 18 hours): 1 | Growth Rate [1, 8]: 0 | Growth Rate ([1]; 24 h, replicate number 2, timepoint 24 hours): 1 | Growth Rate [2, 5]: 0 | Growth Rate ([2]; 6 h, replicate number 2, timepoint 6 hours): 1 | Growth Rate ([2]; 12 h, replicate number 2, timepoint 12 hours): 1 | Growth Rate [2, 7]: 1 | Growth Rate [2, 8]: 1 | Growth Rate [3, 5]: 0 | Growth Rate [3, 6]: 1 | Growth Rate [3, 7]: 1 | Growth Rate [3, 8]: 1 | Population Apoptotic (%) [4, 9]: 71% | Population Fragmented Nuclei (%) [4, 9]: 22% | Population Healthy Nuclei (%) [4, 9]: 45% | Population Hoechst High Intensity Objects (%) [4, 9]: 13% | Population Membrane Permeable-Phenotype (%) [4, 9]: 33% | Population Mitochondria Different-Phenotype (%) [4, 9]: 0% | Population Mitotic Cells (%) [4, 9]: 28% | Population Normal (%) [4, 9]: 86% | Population Pyknosed Nuclei (%) [4, 9]: 31% | Population Tubulin-Different-Phenotype (%) [4, 9]: 40% | Total Cell Count [4, 9]: 76 | Population Fragmented Nuclei (%) [4, 10]: 4% | Population Healthy Nuclei (%) [4, 10]: 78% | Population Hoechst High Intensity Objects (%) [4, 10]: 12% | Population Membrane Permeable-Phenotype (%) [4, 10]: 3% | Population Mitochondria Different-Phenotype (%) [4, 10]: 9% | Population Normal (%) [4, 10]: 87% | Population Pyknosed Nuclei (%) [4, 10]: 16% | Population Tubulin-Different-Phenotype (%) [4, 10]: 9% | Total Cell Count [4, 10]: 68 | Population Apoptotic (%) [4, 11]: 62% | Population Fragmented Nuclei (%) [4, 11]: 26% | Population Healthy Nuclei (%) [4, 11]: 50% | Population Hoechst High Intensity Objects (%) [4, 11]: 16% | Population Membrane Permeable-Phenotype (%) [4, 11]: 38% | Population Mitochondria Different-Phenotype (%) [4, 11]: 30% | Population Mitotic Cells (%) [4, 11]: 37% | Population Normal (%) [4, 11]: 83% | Population Pyknosed Nuclei (%) [4, 11]: 23% | Population Tubulin-Different-Phenotype (%) [4, 11]: 53% | Total Cell Count [4, 11]: 149 | Population Apoptotic (%) [4, 12]: 28% | Population Fragmented Nuclei (%) [4, 12]: 8% | Population Healthy Nuclei (%) [4, 12]: 81% | Population Hoechst High Intensity Objects (%) [4, 12]: 8% | Population Membrane Permeable-Phenotype (%) [4, 12]: 3% | Population Mitochondria Different-Phenotype (%) [4, 12]: 37% | Population Mitotic Cells (%) [4, 12]: 71% | Population Normal (%) [4, 12]: 92% | Population Pyknosed Nuclei (%) [4, 12]: 10% | Population Tubulin-Different-Phenotype (%) [4, 12]: 35% | Total Cell Count [4, 12]: 48 | Population Apoptotic (%) [4, 13]: 66% | Population Fragmented Nuclei (%) [4, 13]: 21% | Population Healthy Nuclei (%) [4, 13]: 62% | Population Hoechst High Intensity Objects (%) [4, 13]: 25% | Population Membrane Permeable-Phenotype (%) [4, 13]: 28% | Population Mitochondria Different-Phenotype (%) [4, 13]: 0% | Population Mitotic Cells (%) [4, 13]: 33% | Population Normal (%) [4, 13]: 74% | Population Pyknosed Nuclei (%) [4, 13]: 16% | Population Tubulin-Different-Phenotype (%) [4, 13]: 34% | Total Cell Count [4, 13]: 75 | Population Apoptotic (%) [4, 14]: 16% | Population Fragmented Nuclei (%) [4, 14]: 3% | Population Healthy Nuclei (%) [4, 14]: 84% | Population Hoechst High Intensity Objects (%) [4, 14]: 11% | Population Membrane Permeable-Phenotype (%) [4, 14]: 11% | Population Mitochondria Different-Phenotype (%) [4, 14]: 11% | Population Mitotic Cells (%) [4, 14]: 83% | Population Normal (%) [4, 14]: 88% | Population Pyknosed Nuclei (%) [4, 14]: 11% | Population Tubulin-Different-Phenotype (%) [4, 14]: 20% | Total Cell Count [4, 14]: 78 | Population Apoptotic (%) [4, 15]: 64% | Population Fragmented Nuclei (%) [4, 15]: 30% | Population Healthy Nuclei (%) [4, 15]: 50% | Population Hoechst High Intensity Objects (%) [4, 15]: 12% | Population Membrane Permeable-Phenotype (%) [4, 15]: 40% | Population Mitochondria Different-Phenotype (%) [4, 15]: 27% | Population Mitotic Cells (%) [4, 15]: 36% | Population Normal (%) [4, 15]: 87% | Population Pyknosed Nuclei (%) [4, 15]: 19% | Population Tubulin-Different-Phenotype (%) [4, 15]: 47% | Total Cell Count [4, 15]: 149 | Population Apoptotic (%) [4, 16]: 58% | Population Fragmented Nuclei (%) [4, 16]: 5% | Population Healthy Nuclei (%) [4, 16]: 78% | Population Hoechst High Intensity Objects (%) [4, 16]: 8% | Population Membrane Permeable-Phenotype (%) [4, 16]: 6% | Population Mitochondria Different-Phenotype (%) [4, 16]: 31% | Population Mitotic Cells (%) [4, 16]: 41% | Population Normal (%) [4, 16]: 91% | Population Pyknosed Nuclei (%) [4, 16]: 16% | Population Tubulin-Different-Phenotype (%) [4, 16]: 25% | Total Cell Count [4, 16]: 59 | Population Apoptotic (%) [4, 17]: 54% | Population Fragmented Nuclei (%) [4, 17]: 41% | Population Healthy Nuclei (%) [4, 17]: 43% | Population Hoechst High Intensity Objects (%) [4, 17]: 24% | Population Membrane Permeable-Phenotype (%) [4, 17]: 25% | Population Mitochondria Different-Phenotype (%) [4, 17]: 0% | Population Mitotic Cells (%) [4, 17]: 45% | Population Normal (%) [4, 17]: 75% | Population Pyknosed Nuclei (%) [4, 17]: 15% | Population Tubulin-Different-Phenotype (%) [4, 17]: 38% | Total Cell Count [4, 17]: 95 | Population Apoptotic (%) [4, 18]: 100% | Population Fragmented Nuclei (%) [4, 18]: 26% | Population Healthy Nuclei (%) [4, 18]: 72% | Population Hoechst High Intensity Objects (%) [4, 18]: 15% | Population Membrane Permeable-Phenotype (%) [4, 18]: 5% | Population Mitotic Cells (%) [4, 18]: 0% | Population Normal (%) [4, 18]: 84% | Population Pyknosed Nuclei (%) [4, 18]: 0% | Population Tubulin-Different-Phenotype (%) [4, 18]: 26% | Total Cell Count [4, 18]: 120 | Population Apoptotic (%) [4, 19]: 75% | Population Fragmented Nuclei (%) [4, 19]: 38% | Population Healthy Nuclei (%) [4, 19]: 47% | Population Hoechst High Intensity Objects (%) [4, 19]: 14% | Population Membrane Permeable-Phenotype (%) [4, 19]: 29% | Population Mitochondria Different-Phenotype (%) [4, 19]: 27% | Population Mitotic Cells (%) [4, 19]: 25% | Population Normal (%) [4, 19]: 85% | Population Pyknosed Nuclei (%) [4, 19]: 14% | Population Tubulin-Different-Phenotype (%) [4, 19]: 48% | Total Cell Count [4, 19]: 167 | Population Apoptotic (%) [4, 20]: 100% | Population Fragmented Nuclei (%) [4, 20]: 29% | Population Healthy Nuclei (%) [4, 20]: 66% | Population Hoechst High Intensity Objects (%) [4, 20]: 35% | Population Membrane Permeable-Phenotype (%) [4, 20]: 11% | Population Mitochondria Different-Phenotype (%) [4, 20]: 17% | Population Mitotic Cells (%) [4, 20]: 0% | Population Normal (%) [4, 20]: 64% | Population Pyknosed Nuclei (%) [4, 20]: 3% | Population Tubulin-Different-Phenotype (%) [4, 20]: 56% | Total Cell Count [4, 20]: 176
